# ChEMBL document CHEMBL3286138, “Petasin activates AMP-activated protein kinase and modulates glucose metabolism” (J Nat Prod, 2014)
# Active and inactive are the calls of the source. The rule behind the calls is not given here.
# Experiments:
# [1] = biological target: 5'-AMP-activated protein kinase catalytic subunit alpha-1 (Mus musculus) (UniProt Q5EG47); assay: Increase of AMPKalpha phosphorylation at Thr172 in mouse 3T3L1 cells at 10 uM after 2 hrs by Western blot analysis; assay type: cell-based; conditions: 3T3-L1
# Method in brief: (§1)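 Cells were starved, then treated 2 h with 2 mM AICAR as reference. C2C12 cells were myotubes differentiated 4 days in 2% horse serum. 3T3-L1 cells were adipocytes differentiated with insulin, dexamethasone and IBMX and used at days 10−14. Lysates were immunoblotted on 7.5% SDS-PAGE for p-AMPKα (Thr172), p-ACC (Ser79), total AMPKα and total ACC.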
# [2] = species on record: Rattus norvegicus; assay: Inhibition of rat liver mitochondrial respiratory chain complex 1 assessed as reduction of oxygen consumption at stage 4 in presence of glutamate and malate
# Method in brief: (§2)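 Liver mitochondria from Wistar rats were isolated by differential centrifugation in sucrose/Tris-MOPS/EGTA at pH 7.4, with respiratory control ratio 5−7. O2 uptake was measured with a Clark electrode, State 3/4 induced by 100 μM ADP. Complex I substrate was 5 mM glutamate plus 2.5 mM malate; complex II substrate was 5 mM succinate plus 2 μM rotenone. Dose−response run; mean ± SE, n = 3.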
# [3] = biological target: 5'-AMP-activated protein kinase catalytic subunit alpha-1 (Rattus norvegicus) (UniProt P54645); assay: Increase of AMPKalpha phosphorylation at Thr172 in rat H4IIE cells after 1 hr by Western blot analysis; assay type: cell-based
# Method in brief: (§3)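 H4IIE cells grown in 1 g/L glucose DMEM, serum-starved overnight, then treated 1 h; 2 mM AICAR served as reference. Lysates (50−100 μg protein) were run on 7.5% SDS-PAGE and immunoblotted for p-AMPKα (Thr172), p-ACC (Ser79), total AMPKα and total ACC.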
# [4] = system: H4IIE; assay: Activation of AMPK in rat H4IIE cells assessed as increase of AMP/ATP ratio level after 1 hr by spectrophotometric analysis; assay type: cell-based
# Method in brief: (§4)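 Serum-starved H4IIE hepatoma cells, differentiated C2C12 myotubes and differentiated 3T3-L1 adipocytes were exposed 1, 2 and 2 h respectively. Cells were lysed in Tris/SDS/glycerol, nuclease-digested, perchloric acid-extracted and neutralized. ATP, ADP and AMP were separated by C18 HPLC in phosphate buffer at pH 6.2, 40 °C, with detection at […]. AMP/ATP and ADP/ATP ratios were calculated from these levels; mean ± SE, n = 3.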
# [5] = system: 3T3-L1; assay: Activation of AMPK in mouse 3T3L1 cells assessed as increase of ADP level by spectrophotometric analysis; assay type: cell-based; method in brief: as §4
# [6] = biological target: 5'-AMP-activated protein kinase catalytic subunit alpha-1 (Rattus norvegicus) (UniProt P54645); assay: Activation of AMPKalpha in rat H4IIE cells assessed as ACC phosphorylation at Ser79 after 1 hr by Western blot analysis; assay type: cell-based; method in brief: as §3
# [7] = system: C2C12; assay: Activation of AMPK in mouse C2C12 cells assessed as increase of ADP/ATP ratio level after 2 hrs by spectrophotometric analysis; assay type: cell-based; method in brief: as §4
# [8] = system: Mus musculus; assay: Activation of AMPK in C57BL/6J mouse skeletal muscle assessed as increase of PGC-1alpha transcription at 100 to 200 mg/kg, po after 2 hrs by RT-qPCR analysis; conditions: Muscle tissue
# [9] = system: Mus musculus; assay: Activation of AMPK in glucose loaded C57BL/6J mouse assessed as decrease of AUC of blood glucose level at 100 to 200 mg/kg, po after 1 hr by oral glucose tolerance test; assay type: functional, organism-based
# Method in brief: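 Male C57BL/6J mice, fasted 15 h, dosed orally at 100 or 200 mg/kg. Glucose (1 M solution, 1 g/kg) given orally 60 min later. Tail-vein blood glucose read at 0, 15, 30, 45, 60, 90 and 120 min, and AUC calculated from the curve. Mean ± SE, 5 mice; one-way ANOVA with Dunnett's test against vehicle.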
# [10] = system: 3T3-L1; assay: Activation of AMPK in mouse 3T3L1 cells assessed as increase of AMP/ATP ratio level after 2 hrs by spectrophotometric analysis; assay type: cell-based; method in brief: as §4
# [11] = system: H4IIE; assay: Activation of AMPK in rat H4IIE cells assessed as increase of AMP level by spectrophotometric analysis; assay type: cell-based; method in brief: as §4
# [12] = system: Mus musculus; assay: Activation of AMPK in C57BL/6J mouse white adipose tissue assessed as phosphorylated ACC level at 200 mg/kg, po after 2 hrs by Western blot analysis; assay type: functional, organism-based; set-up: dose 200 mg/kg
# Method in brief: (§5)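 Male C57BL/6J mice (10 weeks), fasted 4 h, given a single oral dose of 200 mg/kg in 0.5% carboxymethyl cellulose with 0.5% polyoxyethylene sorbitan. Dissected under chloral hydrate anesthesia (500 mg/kg ip) 2 h later. Liver, epididymal white adipose and quadriceps were homogenized in RIPA buffer and immunoblotted for p-AMPKα (Thr172) and p-ACC (Ser79). Signals normalized to α-tubulin; mean ± SE, 5 mice; Student's t test against vehicle.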
# [13] = system: 3T3-L1; assay: Activation of AMPK in mouse 3T3L1 cells assessed as decrease of ATP level by spectrophotometric analysis; assay type: cell-based; method in brief: as §4
# [14] = biological target: 5'-AMP-activated protein kinase catalytic subunit alpha-1 (Rattus norvegicus) (UniProt P54645); assay: Increase of AMPKalpha phosphorylation at Thr172 in rat H4IIE cells at 0.3 uM after […] by Western blot analysis; assay type: cell-based
# [15] = system: H4IIE; assay: Activation of AMPK in rat H4IIE cells assessed as increase of ADP level by spectrophotometric analysis; assay type: cell-based; method in brief: as §4
# [16] = system: C2C12; assay: Activation of AMPK in mouse C2C12 cells assessed as increase of AMP/ATP ratio level after 2 hrs by spectrophotometric analysis; assay type: cell-based; method in brief: as §4
# [17] = system: H4IIE; assay: Increase of AMPK phosphorylation at Thr172 in rat H4IIE cells at 5 to 10 uM after 1 hr by ELISA; assay type: cell-based
# Method in brief: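 Confluent H4IIE cells in 96-well plates were starved overnight in serum-free DMEM (1 g/L glucose), then treated 1 h at 37 °C. Cells were fixed in 4% formaldehyde and endogenous peroxidase quenched with H2O2. Plates were blocked with 10% FBS and probed overnight at 4 °C with anti-p-AMPKα (Thr172), then with HRP secondary and TMB read-out. Mean ± SE, n = 4; Dunnett's test against basal.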
# [18] = biological target: 5'-AMP-activated protein kinase catalytic subunit alpha-1 (Mus musculus) (UniProt Q5EG47); assay: Increase of AMPKalpha phosphorylation at Thr172 in mouse C2C12 cells at 5 uM after 2 hrs by Western blot analysis; assay type: cell-based; method in brief: as §1
# [19] = system: C2C12; assay: Activation of AMPK in mouse C2C12 cells assessed as increase of AMP level by spectrophotometric analysis; assay type: cell-based; method in brief: as §4
# [20] = species on record: Rattus norvegicus; assay: Inhibition of rat liver mitochondrial respiratory chain complex 2 assessed as reduction of oxygen consumption at stage 4 in presence of succinate and rotenone; method in brief: as §2
# [21] = system: Mus musculus; assay: Activation of AMPK in C57BL/6J mouse liver at 200 mg/kg, po after 2 hrs by Western blot analysis; assay type: functional, organism-based; set-up: dose 200 mg/kg; method in brief: as §5
# [22] = system: Mus musculus; assay: Activation of AMPK in C57BL/6J mouse white adipose tissue at 200 mg/kg, po after 2 hrs by Western blot analysis; assay type: functional, organism-based; set-up: dose 200 mg/kg; method in brief: as §5
# [23] = system: C2C12; assay: Activation of AMPK in mouse C2C12 cells assessed as increase of ADP level by spectrophotometric analysis; assay type: cell-based; method in brief: as §4
# [24] = system: Mus musculus; assay: Activation of AMPK in C57BL/6J mouse liver assessed as phosphorylated ACC level at 200 mg/kg, po after 2 hrs by Western blot analysis; assay type: functional, organism-based; set-up: dose 200 mg/kg; method in brief: as §5
# [25] = system: 3T3-L1; assay: Activation of AMPK in mouse 3T3L1 cells assessed as increase of AMP level by spectrophotometric analysis; assay type: cell-based; method in brief: as §4
# [26] = species on record: Rattus norvegicus; assay: Inhibition of rat liver mitochondrial respiratory chain complex 1 assessed as reduction of oxygen consumption at stage 4 at 10 uM in presence of glutamate and ADP; method in brief: as §2
# [27] = biological target: AMP-activated protein kinase, AMPK (Homo sapiens) (UniProt P54646+O43741+P54619+Q9UGJ0+Q9Y478+Q13131+Q9UGI9); assay: Activation of AMPK in LKB1-deficient human HeLa cells at 10 to 100 uM after 1 hr by Western blot analysis; assay type: cell-based
# [28] = system: C2C12; assay: Activation of AMPK in mouse C2C12 cells assessed as decrease of ATP level by spectrophotometric analysis; assay type: cell-based; method in brief: as §4
# [29] = system: H4IIE; assay: Activation of AMPK in rat H4IIE cells assessed as decrease of ATP level by spectrophotometric analysis; assay type: cell-based; method in brief: as §4
# [30] = system: H4IIE; assay: Activation of AMPK in rat H4IIE cells assessed as increase of ADP/ATP ratio level after 1 hr by spectrophotometric analysis; assay type: cell-based; method in brief: as §4
# [31] = system: 3T3-L1; assay: Activation of AMPK in mouse 3T3L1 cells assessed as increase of ADP/ATP ratio level after 2 hrs by spectrophotometric analysis; assay type: cell-based; method in brief: as §4
# [32] = system: Mus musculus; assay: Activation of AMPK in C57BL/6J mouse skeletal muscle at 200 mg/kg, po after 2 hrs by Western blot analysis; assay type: functional, organism-based; set-up: dose 200 mg/kg; conditions: Muscle tissue; method in brief: as §5
# [33] = system: Mus musculus; assay: Activation of AMPK in glucose loaded C57BL/6J mouse assessed as decrease of AUC of blood glucose level at 500 mg/kg, po after 1 hr by oral glucose tolerance test; assay type: functional, organism-based; set-up: dose 500 mg/kg
# [34] = system: Mus musculus; assay: Activation of AMPK in C57BL/6J mouse skeletal muscle assessed as increase of PGC-1alpha transcription at 500 mg/kg, sc after 2 hrs by RT-qPCR analysis; conditions: Muscle tissue
# Chain of 5'-AMP-activated protein kinase catalytic subunit alpha-1 (Rattus norvegicus) (P54645 whole entry): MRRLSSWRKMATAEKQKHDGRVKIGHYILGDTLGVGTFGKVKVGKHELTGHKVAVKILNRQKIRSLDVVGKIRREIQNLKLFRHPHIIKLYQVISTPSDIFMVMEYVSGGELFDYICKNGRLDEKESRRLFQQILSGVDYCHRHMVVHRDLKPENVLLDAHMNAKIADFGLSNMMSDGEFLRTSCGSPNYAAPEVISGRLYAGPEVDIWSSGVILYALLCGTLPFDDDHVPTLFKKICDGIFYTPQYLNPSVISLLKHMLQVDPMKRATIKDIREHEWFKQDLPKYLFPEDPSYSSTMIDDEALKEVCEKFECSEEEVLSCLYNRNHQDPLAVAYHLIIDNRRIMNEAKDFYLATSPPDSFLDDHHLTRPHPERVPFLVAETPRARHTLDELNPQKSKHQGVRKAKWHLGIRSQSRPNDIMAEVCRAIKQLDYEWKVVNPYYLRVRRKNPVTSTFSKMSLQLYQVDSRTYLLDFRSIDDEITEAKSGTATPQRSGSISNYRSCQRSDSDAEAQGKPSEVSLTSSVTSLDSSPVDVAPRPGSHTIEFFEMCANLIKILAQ
# Chain of 5'-AMP-activated protein kinase catalytic subunit alpha-1 (Mus musculus) (Q5EG47 whole entry): as the sequence (P54645 whole entry) above, with T269A, E518D counted along it
compound,measurement,setting,value
C=C(C)[C@@H]1C[C@@]2(C)C(=CC1=O)CC[C@@H](OC(=O)/C(C)=C\C)[C@@H]2C,Activity,[1],Active
same,inhibition,[2],Dose-dependent effect
same,Activity,[3],Dose-dependent effect
same,Activity,[4],Dose-dependent effect
same,Activity,[5],Dose-dependent effect
same,Activity,[6],Dose-dependent effect
same,Activity,[7],Dose-dependent effect
same,Activity,[8],Active
same,Activity,[9],Active
same,Activity,[10],Dose-dependent effect
same,Activity,[11],Dose-dependent effect
same,Activity,[12],Active
same,Activity,[13],Dose-dependent effect
same,Activity,[14],Active
same,Activity,[15],Dose-dependent effect
same,Activity,[16],Dose-dependent effect
same,Activity,[17],Active
same,Activity,[18],Active
same,Activity,[19],Dose-dependent effect
same,inhibition,[20],inactive
same,Activity,[21],Active
same,Activity,[22],Active
same,Activity,[23],Dose-dependent effect
same,Activity,[24],Active
same,Activity,[25],Dose-dependent effect
same,inhibition,[26],Active
same,Activity,[27],Active
same,Activity,[28],Dose-dependent effect
same,Activity,[29],Dose-dependent effect
same,Activity,[30],Dose-dependent effect
same,Activity,[31],Dose-dependent effect
same,Activity,[32],Active
same,Activity,[33],Active
C/C=C(/C)C(=O)O[C@@H]1CCC2=CC(=O)C(=C(C)C)C[C@]2(C)[C@H]1C,Activity,[17],Active
NC(=O)c1ncn([C@@H]2O[C@H](CO)[C@@H](O)[C@H]2O)c1N,Activity,[34],Active
